Experimental data of several laboratories.
Lines come from different studies, so protocols differ.
Target: Dual specificity tyrosine-phosphorylation-regulated kinase 3 (DYRK3, Homo sapiens, UniProt O43781)
Observed: enzyme activity
Action: inhibitor
Residues used in one study (O43781 1-588): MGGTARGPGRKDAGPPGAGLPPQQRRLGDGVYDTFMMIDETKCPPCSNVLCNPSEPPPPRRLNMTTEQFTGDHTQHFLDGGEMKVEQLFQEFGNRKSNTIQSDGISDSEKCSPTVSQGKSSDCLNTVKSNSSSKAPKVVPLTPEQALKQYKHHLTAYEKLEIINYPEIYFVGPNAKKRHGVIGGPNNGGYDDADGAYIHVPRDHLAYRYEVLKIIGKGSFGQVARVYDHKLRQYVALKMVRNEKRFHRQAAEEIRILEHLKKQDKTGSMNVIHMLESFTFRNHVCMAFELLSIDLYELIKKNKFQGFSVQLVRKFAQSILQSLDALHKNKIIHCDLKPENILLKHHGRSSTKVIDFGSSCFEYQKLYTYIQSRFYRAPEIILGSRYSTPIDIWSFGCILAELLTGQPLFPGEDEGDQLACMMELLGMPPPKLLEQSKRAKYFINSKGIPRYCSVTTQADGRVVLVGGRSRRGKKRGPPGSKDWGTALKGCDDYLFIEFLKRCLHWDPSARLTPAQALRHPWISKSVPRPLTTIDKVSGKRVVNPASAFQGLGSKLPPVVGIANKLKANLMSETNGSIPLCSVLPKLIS

N#Cc1cccc(Nc2nc3cc(C(=O)O)ccc3c3cncnc23)c1
remaining activity (radiometric; 1 µM): 15%

CC(C)(C)c1nc2c(s1)c1nc(N)ncc1c1ccc(NS(=O)(=O)c3c(F)cccc3F)c(F)c12
remaining activity (radiometric; 1 µM): 83%

O=C(Nc1cnn(-c2csc(C(=O)NC3COC3)c2)c1)Nc1c(F)cccc1Cl
remaining activity (5 µM): 99.2%

O=C(O)c1ccc2c(c1)nc(Nc1ccccc1)c1ncncc12
remaining activity (radiometric; 1 µM): 22%

Cn1c(=O)n(-c2ccc(C(C)(C)C#N)cc2)c2c3cc(-c4cnc5ccccc5c4)ccc3ncc21
remaining activity (10 µM): 56%

COc1cc(Cl)c(C(=O)N[C@@H](CN[C@H]2CC[C@@H](N)CC2)Cc2ccc(C#N)cc2)cc1-c1ccc(CN[C@H](C)c2ccc(C)cc2)o1
remaining activity (1 µM): 99%

O=C(O)c1ccc2c(c1)nc(Nc1ccc3ccccc3c1)c1ncncc12
remaining activity (radiometric; 1 µM): 0%

CC(C)(O)[C@H]1CC[C@H](Nc2ccc3ncc(-c4cccc(C(F)(F)F)c4)n3n2)CC1
remaining activity (1 µM): 63.6%

FC(F)c1nc2ccccc2n1-c1nc(N2CCOCC2)nc(N2CCOCC2)n1
remaining activity (10 µM): 87%

Cc1sc(C(=O)NC2COC2)cc1-n1cc(NC(=O)Nc2c(F)cccc2Cl)cn1
remaining activity (10 µM): 101%

O=C(O)c1ccc2c(c1)nc(Nc1ccccc1Cl)c1ncncc12
remaining activity (radiometric; 1 µM): 66%

CC(C)(C)C(=O)c1sc(NC2CCCCC2)nc1N
remaining activity (10 µM): 96%

O=C(O)c1ccc2c(c1)nc(Nc1ccc(F)c(Cl)c1)c1ccncc12
remaining activity (radiometric; 1 µM): 1%

COc1cc(Nc2cnc(C#N)c(O[C@H](C)CN(C)C)n2)ncc1-c1cnn(C)c1
remaining activity (radiometric; 10 µM): 79%

CC(C)(C)c1nc(-c2cccc(NS(=O)(=O)c3c(F)cccc3F)c2F)c(-c2ccnc(N)n2)s1
remaining activity (radiometric; 1 µM): 91%

Nc1nc(NC2CCCCC2)sc1C(=O)c1ccccc1
remaining activity (10 µM): 57%
